High-throughput results: PubChem, Sanford-Burnham Center for Chemical Genomics
Most compounds without a hit are left out; they make up all but 1.5% or so of the library.
CSN inh = blocks human CSN-mediated cullin deneddylation. inhibition, % at 12.5 µM. 0.38% of 360,000 active. Purified CSN, SCF-Nedd8-OG deneddylation, fluorescence polarization. Q92905. AID 651999;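 active = pattern-corrected inhibition above about 35%, with an unprinted fluorescence ratio check between 0.5 and 1.5, limit read from the data, passing the limit was not always enough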
Target sequence (Q92905 whole entry, looked up, one chain of several): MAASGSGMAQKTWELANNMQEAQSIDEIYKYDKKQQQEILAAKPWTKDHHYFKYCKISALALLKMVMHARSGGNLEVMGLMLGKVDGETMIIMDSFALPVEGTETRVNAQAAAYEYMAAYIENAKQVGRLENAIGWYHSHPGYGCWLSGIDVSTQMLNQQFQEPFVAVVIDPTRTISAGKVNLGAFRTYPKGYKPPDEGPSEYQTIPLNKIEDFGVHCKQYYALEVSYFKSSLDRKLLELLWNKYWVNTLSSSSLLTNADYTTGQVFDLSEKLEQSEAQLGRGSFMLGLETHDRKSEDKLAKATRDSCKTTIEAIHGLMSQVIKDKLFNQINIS
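Assay system: HEK293T-derived human Csn5 enzyme; quantity: 0.24 nM enzyme; medium: Tris/NaCl/DTT buffer, pH 7.5; also added: substrate SCFSkp2-Nedd8OG, 10 nM; doses: 12.5 µM compound; schedule: 90 min reaction at room temperature; signal: FP; read-out: % inhibition of substrate cleavage by Csn5; benchmarks: substrate-only high control, full reaction low control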
HNF4A DNA FP = change in binding of human HNF4 alpha to DNA. P41235. HNF4a-FITC DNA binding, fluorescence polarization, 1 h. activity change, % at 10 µM. 0.3% of 360,000 active. AID 1224865; in the data active = activity change above about 30%, passing the limit was not always enough
aDG glyco act = increases alpha dystroglycan glycosylation. Pro5-aDG cells, alpha-DG glycosylation AlphaScreen (IIH6); 0% Pro5, 100% B10-LARGE cell signal. activation, % at 10 µM. 0.22% of 360,000 active;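 active = activation of at least 8% versus controls, or a plate z-score of at least 8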;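 note: Pro5 are CHO cells carrying HIG-tagged alpha-DG that lacks glycosylation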
NR1D1 modulator = modulates human Rev-erb alpha binding to DNA; P20393; Rev-erbα–FITC-DNA binding, fluorescence polarization, 90 min; activity, % at 10 µM; 0.79% of 370,000 active; AID 1259318;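 active = activity above about 14%, limit read from the data; passing the limit was not always enough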
HNF4a DNA conf = change in binding of human HNF4 alpha to DNA, retest; 99% of 210 active; activity change, % at 12.5 µM; HNF4A-FITC DNA binding, fluorescence polarization, 1 h; shares compounds with HNF4A DNA FP; call rule not given here
Rev-erbA confirm = Rev-erb alpha (human) modulation, hit confirmation | activation, % at 25 µM | AID 1259319 | 61% of 3,000 active | shares compounds with NR1D1 modulator | Rev-erb alpha FITC-DNA binding, fluorescence polarization, 90 min;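 active = activation at or above a set limit, or at least 3 SD above the negative control mean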
Of the large screens only hits and unclear results are named; the others gave an inactive call (follow-up assays come after a bar, where shown).

COc1cc(/C=C2\N=C3CCCCCN3C2=O)ccc1O	CSN inh 57, HNF4A DNA FP 47 | HNF4a DNA conf 76
Cc1ccc(S(=O)(=O)N(C)C)cc1NC(=O)CN1C(=O)NC2(CCCCCC2)C1=O	none
Cn1cccc1/C=C1\SC(=S)N(NC(=O)c2cccc(Cl)c2)C1=O	CSN inh 36, HNF4A DNA FP 61 | HNF4a DNA conf 97
CCCC(=O)O[C@]1(C(=O)CO)CCC2[C@@H]3CCC4=CC(=O)CC[C@]4(C)C3[C@@H](O)C[C@@]21C (stereo partly drawn)	none (no result: CSN inh, HNF4A DNA FP, aDG glyco act)
CN(C)c1ccc(-c2sc(Nc3ccccc3)n[n+]2-c2ccc(F)cc2)cc1	HNF4A DNA FP 69 | HNF4a DNA conf 80
CN1C(=O)/C(=C\C=C2/CCCN2C)N(C)C1=S	HNF4A DNA FP 62 | HNF4a DNA conf 93
CC(C)[C@H](NC(=O)OC(C)(C)C)c1cc(C(=O)N[C@@H](C)c2ccccc2)c(N)s1	HNF4A DNA FP 41 | HNF4a DNA conf 37
Cc1cc(=O)oc2cc(OCC(=O)c3ccc4c(c3)NC(=O)CO4)ccc12	CSN inh 76, HNF4A DNA FP 161 | HNF4a DNA conf 46
CC(C)(C)c1ccc(-c2nnc(SCc3ccccc3)n2Cc2ccco2)cc1	none (no result: CSN inh, HNF4A DNA FP, aDG glyco act)
Cc1cc(-n2c(=O)[nH]c(=O)n(C)c2=O)ccc1Oc1ccc(S(=O)(=O)C(F)(F)F)cc1	none (no result: CSN inh, HNF4A DNA FP, aDG glyco act)
CCOC(=O)c1c(NC(=O)CC(C)C)sc(C(C)=O)c1C	none
C#CCNC(=O)c1cc(-c2ccccc2)sc1N	HNF4A DNA FP 67 | HNF4a DNA conf 80
O=C(/C=C/c1ccc(OCCCF)cc1)Nc1ccnc(-c2cccnc2)n1	HNF4A DNA FP 36, NR1D1 modulator 24 | HNF4a DNA conf 52 | Rev-erbA confirm 22
O=C1/C(=C/c2ccc(O)cc2)SC(=S)N1Cc1cccnc1	HNF4A DNA FP 51 | HNF4a DNA conf 61
CCCCC(=O)O[C@]1(C(=O)CO)[C@@H](C)CC2C3CCC4=CC(=O)C=C[C@]4(C)[C@@]3(F)C(O)C[C@@]21C (stereo partly drawn)	none (no result: CSN inh, HNF4A DNA FP, aDG glyco act)
C=CCN1C(=O)/C(=C/c2ccc(O)cc2)S/C1=N/c1nccs1	CSN inh 44, HNF4A DNA FP 45 | HNF4a DNA conf 69
COc1ccc2c(/C=N/Nc3ccc(C(=O)O)cc3)c[nH]c2c1	HNF4A DNA FP 52 | HNF4a DNA conf 35
C[C@@H]1CC2C3CCC4=CC(=O)C=C[C@]4(C)[C@@]3(F)[C@@H](O)C[C@]2(C)[C@@]1(O)C(=O)COP(=O)(O)O (stereo partly drawn)	none (no result: CSN inh, HNF4A DNA FP, aDG glyco act)
CC1Nc2ccc(C(=O)NC3CCCCC3)cc2NC1=O (stereo not drawn)	CSN inh 57, HNF4A DNA FP 61 | HNF4a DNA conf 49
CC(C)CN(C(=O)CN1CCN(c2ccccc2F)CC1)c1c(N)n(CC(C)C)c(=O)[nH]c1=O	none
O=C(N/N=C/c1cccnc1)c1ccc(NC(=O)c2cccc(Cl)c2)cc1	CSN inh 108, HNF4A DNA FP 108 | HNF4a DNA conf 152
CCOc1ccc(-n2c(SCC(=O)Nc3ccc(S(=O)(=O)Nc4cc(C)nc(C)n4)cc3)nnc2-c2ccco2)cc1	none (no result: CSN inh, HNF4A DNA FP, aDG glyco act)
CC(=O)OC[C@]1(OC(C)=O)C[C@@]23CC[C@H]4[C@@](C)(CCC[C@@]4(C)C(=O)O)[C@@H]2CC[C@@H]1C3	none
CC(C)C1Nc2ccc(C(=O)NC3CCCCC3)cc2NC1=O (stereo not drawn)	none (no result: NR1D1 modulator)
O=C(c1ccccc1)N1CC[C@H]2[C@H](CCCN2Cc2ccccc2)C1	none (no result: CSN inh, HNF4A DNA FP, aDG glyco act)
COc1cccc2c1C(=O)c1c(O)c3c(c(O)c1C2=O)C[C@@](O)(C(=O)CO)C[C@@H]3O[C@H]1C[C@H](N)[C@@H](O)[C@H](C)O1	none
COc1ccc2c(c1)CCCN2C(=O)C1CCCN(S(=O)(=O)c2ccc(Cl)s2)C1 (stereo not drawn)	none (no result: CSN inh, HNF4A DNA FP, aDG glyco act)
CCN1C(=O)CS/C1=C(\C#N)S(=O)(=O)c1ccccc1	HNF4A DNA FP 40 | HNF4a DNA conf 43
COc1ccc(N/C=C/c2nc(SC)nnc2C)cc1	HNF4A DNA FP 45 | HNF4a DNA conf 62
COc1ccc(NC(=O)CN(C)C(=O)CSc2nc3ccccc3s2)cc1	HNF4A DNA FP 43 | HNF4a DNA conf 46
N[C@@H](CS)C(=O)O	none (no result: CSN inh, HNF4A DNA FP, aDG glyco act)
O=C(NC1CCCC1)c1cccc2c1C(=O)c1ccc(N3CCCCC3)cc1S2(=O)=O	HNF4A DNA FP 52 | HNF4a DNA conf 54
CSc1nnc(C)c(/C=C/Nc2ccc(F)cc2)n1	none (no result: NR1D1 modulator)
CCC(C#Cc1ccccc1)N(C)C(N)=NC(=O)/C=C/c1ccccc1 (stereo not drawn)	none (no result: CSN inh, HNF4A DNA FP, aDG glyco act)
COC(=O)[C@@]12CCCCC3=C1N(CCC3)C(=O)[C@H]2CC(=O)NCc1ccc(C)o1	none (no result: CSN inh, HNF4A DNA FP, aDG glyco act)
CC(=O)Nc1cc2c(cc1[N+](=O)[O-])-c1ccc(F)cc1C2	HNF4A DNA FP 32 | HNF4a DNA conf 39
O=C(Nc1nccs1)c1cc(-c2ccccn2)nc2c(Cl)cccc12	HNF4A DNA FP 72 | HNF4a DNA conf 45
CCNC(=O)N(C)[C@H]1C[C@H]2c3[nH]c4cccc(-c5ccc6c(c5)OCO6)c4c3CCN2C[C@H]1[C@H](C)O	none (no result: CSN inh, HNF4A DNA FP, aDG glyco act)
CSc1nnc(C)c(/C=C/Nc2ccc(Cl)cc2)n1	HNF4A DNA FP 59 | HNF4a DNA conf 55
COc1cc(/C=N/NC(=O)c2cccnc2)ccc1OCC(=O)Nc1ccccc1Cl	CSN inh 146, HNF4A DNA FP 48 | HNF4a DNA conf 124
O=C(N/N=C/c1sc2ccccc2c1O)c1ccccc1	none (no result: NR1D1 modulator)
N#Cc1ccc(-c2cccnc2)nc1SCC(=O)c1ccccc1	HNF4A DNA FP 46, NR1D1 modulator 23 | HNF4a DNA conf 49 | Rev-erbA confirm 30
Cc1ccc(/C=C(\NC(=O)c2ccccc2)C(=O)N2CCCCC2)cc1	none
O=C(NC1CCCCC1)c1cccc2c1C(=O)c1ccc(N3CCCC3)cc1S2(=O)=O	none
O=C(c1ccc([N+](=O)[O-])s1)N1CCc2ccccc21	HNF4A DNA FP 67 | HNF4a DNA conf 53
CC1CCN(c2ccc3c(c2)S(=O)(=O)c2cccc(C(=O)NC4CCCCC4)c2C3=O)CC1	HNF4A DNA FP 40 | HNF4a DNA conf 40
COc1ccc(-n2nc3c(N4CCC(C(=O)NCCc5ccccc5C)CC4)nnc(C)c3c2C)cc1	none (no result: NR1D1 modulator)
O=[N+]([O-])c1ccc(NN=Cc2ccc(O)cc2)nc1	none
O=[N+]([O-])c1ccc(NN=Cc2ccccc2)nc1	none
Cc1sc2nc(CSc3nnnn3-c3ccc(Cl)cc3)[nH]c(=O)c2c1C	HNF4A DNA FP 38 | HNF4a DNA conf 33
CC(=O)c1cccc(NC(=O)C2CCCC2)c1	none
COc1cccc(/C=C2\SC(=S)N(CCCC(=O)Nc3cc(C)on3)C2=O)c1	CSN inh 36, HNF4A DNA FP 47 | HNF4a DNA conf 67
Cc1ccc2sc(N(CCCN(C)C)C(=O)c3nc4ccccc4s3)nc2c1C	CSN inh 107, HNF4A DNA FP 217 | HNF4a DNA conf 205
CCCCCN1CCCCC(NC(=O)c2ccc3ccccc3c2)C1=O (stereo not drawn)	none (no result: CSN inh, HNF4A DNA FP, aDG glyco act)
CC(C)n1cnc2c(Nc3cccc(Cl)c3)nc(NCCCO)nc21	none
COc1ccc2nc(N/C(N)=N/C(=S)Nc3c(C)cccc3C)nc(C)c2c1	none
